Consider 2 compounds from article PMC3957490 (Neuron, 2014).

Format in all cases: cell-based
For experiment [1], the target named is T1, 2AC1/2AC2 (tagged GluN1/GluN2A) (Rattus norvegicus, UniProt P35439+Q00959). As to the kind of experiment: two-electrode voltage clamp, Xenopus oocytes. The gist of the method: (§1)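 Oocytes injected with about 10 ng total cRNA of rat GluN1-1a plus wild-type or C1/C2-tagged GluN2 (tagged at 1:6:6); two-electrode voltage clamp. GluN2A-selective antagonists: 100 μM glutamate + 3 μM glycine. Divalent metal inhibitor: 50 μM glutamate + 50 μM glycine, −20 mV, kept below 300 nM, pH 7.3 (also 7.8, 6.8). GluN2B-selective antagonists: 100 μM glutamate + 50 μM glycine, −40 mV. IC50 from fitted concentration-response data, mean ± SEM over N oocytes.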
In general terms: Two-electrode voltage clamp holds a large cell at a set potential and records current.

For experiment [2], the target named is T2, wt 2A/2A (wild type GluN1/GluN2A) (Rattus norvegicus, UniProt P35439+Q00959). In words: two-electrode voltage clamp, Xenopus oocytes. The gist of the method: as §1
Experiment [3] has as its target T3, 2AC1/2BAC2 (GluN1/GluN2A/GluN2B triheteromer) (Rattus norvegicus, UniProt P35439+Q00959+Q00960). In words: two-electrode voltage clamp, Xenopus oocytes.
Experiment [4] concerns the target wt 2B/2B (wild type GluN1/GluN2B) (Rattus norvegicus, UniProt P35439+Q00960). In words: whole-cell patch clamp, HEK293 cells. As to conditions: agonist; […] glutamate, […] glycine. A general note: Patch clamp records ionic current or voltage across a cell membrane.
Experiment [5] concerns the target T1, 2AC1/2AC2 (tagged GluN1/GluN2A). In words: whole-cell patch clamp, HEK293 cells. The settings on record: agonist; […] glutamate, […] glycine.
In experiment [6] the target is 2BAC1/2BAC2 (tagged GluN1/GluN2B with GluN2A CTD) (Rattus norvegicus, UniProt P35439+Q00960). As to the kind of experiment: whole-cell patch clamp, HEK293 cells. The settings on record: agonist; […] glutamate, […] glycine.
The target in experiment [7] is T3, 2AC1/2BAC2 (GluN1/GluN2A/GluN2B triheteromer). In words: whole-cell patch clamp, HEK293 cells. As to conditions: agonist; […] glutamate, […] glycine.
Experiment [8] has as its target T2, wt 2A/2A (wild type GluN1/GluN2A). In words: whole-cell patch clamp, HEK293 cells. As to conditions: agonist; […] glutamate, […] glycine.

One may read the IC50 as the midpoint of a concentration-inhibition curve.

T3 sequence (Q00959 23-1464, other chains not shown): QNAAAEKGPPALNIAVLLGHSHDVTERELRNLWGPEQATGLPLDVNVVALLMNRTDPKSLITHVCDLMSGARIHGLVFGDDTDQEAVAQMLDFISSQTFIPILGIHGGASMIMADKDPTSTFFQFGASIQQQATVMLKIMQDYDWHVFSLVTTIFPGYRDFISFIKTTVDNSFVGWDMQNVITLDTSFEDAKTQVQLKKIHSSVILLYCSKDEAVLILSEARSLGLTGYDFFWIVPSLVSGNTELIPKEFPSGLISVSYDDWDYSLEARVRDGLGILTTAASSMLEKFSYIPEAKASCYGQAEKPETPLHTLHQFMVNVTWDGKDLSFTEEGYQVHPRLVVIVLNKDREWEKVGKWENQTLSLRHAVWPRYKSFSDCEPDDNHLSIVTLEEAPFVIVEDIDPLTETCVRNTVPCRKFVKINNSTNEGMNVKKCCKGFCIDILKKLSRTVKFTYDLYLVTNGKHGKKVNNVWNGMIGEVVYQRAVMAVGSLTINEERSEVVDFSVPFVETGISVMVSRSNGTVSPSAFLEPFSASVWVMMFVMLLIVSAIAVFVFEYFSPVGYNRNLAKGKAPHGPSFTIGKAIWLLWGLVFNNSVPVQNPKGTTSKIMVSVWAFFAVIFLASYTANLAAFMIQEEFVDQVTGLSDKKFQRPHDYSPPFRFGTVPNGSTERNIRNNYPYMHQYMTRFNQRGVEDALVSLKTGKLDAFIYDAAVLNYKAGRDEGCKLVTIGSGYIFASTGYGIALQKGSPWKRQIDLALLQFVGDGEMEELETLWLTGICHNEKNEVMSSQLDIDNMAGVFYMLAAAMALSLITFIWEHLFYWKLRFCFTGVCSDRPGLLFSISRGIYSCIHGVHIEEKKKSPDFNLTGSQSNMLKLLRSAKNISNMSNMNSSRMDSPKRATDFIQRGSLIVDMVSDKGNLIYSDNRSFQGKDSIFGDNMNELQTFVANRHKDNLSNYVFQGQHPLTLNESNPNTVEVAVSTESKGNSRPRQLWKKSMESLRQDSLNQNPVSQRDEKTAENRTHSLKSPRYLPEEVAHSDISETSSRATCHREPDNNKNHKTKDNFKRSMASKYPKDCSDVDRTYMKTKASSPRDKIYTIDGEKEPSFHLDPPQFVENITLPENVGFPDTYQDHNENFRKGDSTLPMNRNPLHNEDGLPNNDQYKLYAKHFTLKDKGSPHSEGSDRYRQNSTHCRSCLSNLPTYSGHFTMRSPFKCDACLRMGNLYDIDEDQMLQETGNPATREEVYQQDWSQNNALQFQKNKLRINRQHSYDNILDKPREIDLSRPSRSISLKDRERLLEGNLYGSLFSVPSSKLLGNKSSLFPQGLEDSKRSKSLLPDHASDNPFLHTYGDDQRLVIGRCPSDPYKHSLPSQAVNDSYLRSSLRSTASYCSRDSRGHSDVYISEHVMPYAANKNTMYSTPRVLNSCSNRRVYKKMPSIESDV
T1 sequence (Q00959 23-1464, other chains not shown): as above
T2 sequence (Q00959 23-1464, other chains not shown): as above

On to `O=C(NNC(=O)c1ccc(CNS(=O)(=O)c2ccc(F)c(Cl)c2)cc1)c1ccccc1` [TCN-201], for which the IC50 came to 360 ± 20 nM in experiment [1], 370 ± 30 nM in experiment [2] and 1350 ± 130 nM in experiment [3].

As for `N[C@@H](CCC(=O)O)C(=O)O` [glutamate], the “Brief glutamate activation (5 ms) / τweighted” value worked out at 314 ± 13 ms in experiment [4]; 33 ± 2 ms in experiment [5]; 274 ± 24 ms in experiment [6]; 57 ± 4 ms in experiment [7]; 32 ± 1 ms in experiment [8].
